Results published in ChEMBL document CHEMBL1154352, “Toll-like receptor 7 selective synthetic oligoribonucleotide agonists: synthesis and structure-activity relationship studies” (J Med Chem, 2009).
Activity calls are given as the source filed them. The calls are words filed in the database; no cut-off is given here.

Tests used:
[1] = target: T1, Toll-like receptor 7 (Homo sapiens) (UniProt Q9NYK1); experiment: Activation of human TLR7 expressed in HEK293XL assessed as fold induction of NF-kappaB activity at 50 ug/ml after 18 hrs by reporter gene assay relative to control
T1 sequence (whole entry): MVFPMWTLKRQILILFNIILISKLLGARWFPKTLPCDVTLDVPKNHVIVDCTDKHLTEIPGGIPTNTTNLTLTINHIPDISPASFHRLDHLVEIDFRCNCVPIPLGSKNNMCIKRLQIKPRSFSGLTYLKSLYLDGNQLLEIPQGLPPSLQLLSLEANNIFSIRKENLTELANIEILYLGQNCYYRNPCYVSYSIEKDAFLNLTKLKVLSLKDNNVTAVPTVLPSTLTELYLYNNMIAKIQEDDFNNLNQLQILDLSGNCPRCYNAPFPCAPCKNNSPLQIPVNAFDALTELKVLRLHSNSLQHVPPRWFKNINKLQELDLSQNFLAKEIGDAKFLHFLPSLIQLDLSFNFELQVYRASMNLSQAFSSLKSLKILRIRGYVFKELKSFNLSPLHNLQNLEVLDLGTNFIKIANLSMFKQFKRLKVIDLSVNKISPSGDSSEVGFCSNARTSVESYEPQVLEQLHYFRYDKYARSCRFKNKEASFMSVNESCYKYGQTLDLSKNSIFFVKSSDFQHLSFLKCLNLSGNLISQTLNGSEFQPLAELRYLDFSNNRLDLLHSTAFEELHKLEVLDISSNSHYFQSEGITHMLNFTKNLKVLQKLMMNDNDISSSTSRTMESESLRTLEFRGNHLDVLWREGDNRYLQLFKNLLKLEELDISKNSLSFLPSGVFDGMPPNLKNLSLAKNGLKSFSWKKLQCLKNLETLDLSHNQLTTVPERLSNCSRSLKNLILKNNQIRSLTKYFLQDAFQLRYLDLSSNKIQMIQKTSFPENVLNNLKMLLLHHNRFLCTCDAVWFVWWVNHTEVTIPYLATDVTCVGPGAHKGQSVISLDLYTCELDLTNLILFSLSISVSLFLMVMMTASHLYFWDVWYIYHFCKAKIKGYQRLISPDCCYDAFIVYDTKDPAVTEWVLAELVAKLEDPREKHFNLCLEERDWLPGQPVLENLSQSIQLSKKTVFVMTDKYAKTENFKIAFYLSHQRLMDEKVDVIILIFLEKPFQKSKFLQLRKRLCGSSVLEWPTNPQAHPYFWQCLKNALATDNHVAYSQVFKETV
In short: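 HEK293 cells stably expressing human TLR7 or TLR8, transiently transfected with SEAP reporter plasmid; medium replaced, SIMRA compounds added, 18 h incubation. Supernatant SEAP measured by QuantiBlue; expressed as fold increase in NF-κB activity over PBS control. Tabulated data at 50 μg/mL, representative of three independent experiments.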

Homo sapiens [2] = organism: Homo sapiens; experiment: Ratio of human TLR7 activity to human TLR8 activity
In short: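 TLR7/TLR8 ratio computed from fold NF-κB (SEAP reporter) activation in HEK293 cells stably expressing human TLR7 versus TLR8, compounds at 50 μg/mL, 18 h exposure; representative of three independent experiments.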

Homo sapiens [3] = organism: Homo sapiens; experiment: Immunostimulatory activity in human mDC assessed as induction of IL6 at 100 ug/ml after 24 hrs; format: functional
In short: (§1)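 Human mDCs isolated from PBMCs by CD19+ B-cell depletion then BDCA1 positive selection; plated at 1 × 10^6 cells/mL, compounds in PBS, 37 °C for 24 h; supernatant cytokines by human Luminex multiplex. Representative of four independent experiments.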

Homo sapiens [4] = organism: Homo sapiens; experiment: Immunostimulatory activity in human pDC assessed as induction of IP10 at 100 ug/ml after 24 hrs; format: functional
In short: (§2)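 Human pDCs plated at 1 × 10^6 cells/mL; compounds in PBS added, 37 °C for 24 h; supernatant cytokines/chemokines by human Luminex multiplex kit.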

Homo sapiens [5] = organism: Homo sapiens; experiment: Immunostimulatory activity in human mDC assessed as induction of IFNalpha at 100 ug/ml after 24 hrs; format: functional; in short: as §1
Homo sapiens [6] = organism: Homo sapiens; experiment: Immunostimulatory activity in human mDC assessed as induction of IP10 at 100 ug/ml after 24 hrs; format: functional; in short: as §1
Mus musculus = experiment: Immunomodulatory activity in C57BL/6 mouse assessed as induction of IL12 release at 25 mg/kg, sc after 2 hrs by ELISA; format: functional, organism-based; set-up: dose 25 mg/kg
In short: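 Female C57BL/6 wild-type mice, 5–8 weeks old, n=3; compounds given subcutaneously at 10 or 25 mg/kg. Retro-orbital blood at 2 h; serum cytokines by mouse Luminex multiplex or IL-12 ELISA.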

Homo sapiens [7] = organism: Homo sapiens; experiment: Immunostimulatory activity in human mDC assessed as induction of IL12 at 100 ug/ml after 24 hrs; format: functional; in short: as §1
PBMC [8] = experiment: Immunomodulatory activity in human PBMC assessed as induction of IFNalpha after 24 hrs; format: functional, cell-based
In short: (§3)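 Human PBMCs plated at 5 × 10^6 cells/mL; compounds dissolved in PBS added at various concentrations, 37 °C for 24 h. Supernatant cytokines/chemokines quantified with human Luminex multiplex kit.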

PBMC [9] = experiment: Immunomodulatory activity in human PBMC assessed as induction of IL10 after 24 hrs; format: functional, cell-based; in short: as §3
Homo sapiens [10] = organism: Homo sapiens; experiment: Immunostimulatory activity in human pDC assessed as induction of IL6 at 100 ug/ml after 24 hrs; format: functional; in short: as §2
PBMC [11] = experiment: Immunomodulatory activity in human PBMC assessed as induction of IL1-beta at 50 ug/ml after 24 hrs; format: functional, cell-based; in short: as §3
PBMC [12] = experiment: Immunomodulatory activity in human PBMC assessed as induction of IFNalpha at 50 ug/ml after 24 hrs; format: functional, cell-based; in short: as §3
Homo sapiens [13] = organism: Homo sapiens; experiment: Immunostimulatory activity in human pDC assessed as induction of IFNalpha at 100 ug/ml after 24 hrs; format: functional; in short: as §2
PBMC [14] = experiment: Immunomodulatory activity in human PBMC assessed as induction of TNFalpha at 50 ug/ml after 24 hrs; format: functional, cell-based; in short: as §3
PBMC [15] = experiment: Immunomodulatory activity in human PBMC assessed as induction of MIP1beta at 50 ug/ml after 24 hrs; format: functional, cell-based; in short: as §3
PBMC [16] = experiment: Immunomodulatory activity in human PBMC assessed as induction of MCP1 after 24 hrs; format: functional, cell-based; in short: as §3
PBMC [17] = experiment: Immunomodulatory activity in human PBMC assessed as induction of MIP1alpha at 50 ug/ml after 24 hrs; format: functional, cell-based; in short: as §3
Homo sapiens [18] = organism: Homo sapiens; experiment: Immunostimulatory activity in human mDC assessed as induction of TNFalpha at 100 ug/ml after 24 hrs; format: functional; in short: as §1
PBMC [19] = experiment: Immunomodulatory activity in human PBMC assessed as induction of IL6 at 50 ug/ml after 24 hrs; format: functional, cell-based; in short: as §3
PBMC [20] = experiment: Immunomodulatory activity in human PBMC assessed as induction of MIP1beta after 24 hrs; format: functional, cell-based; in short: as §3
PBMC [21] = experiment: Immunomodulatory activity in human PBMC assessed as induction of MCP1 at 50 ug/ml after 24 hrs; format: functional, cell-based; in short: as §3
PBMC [22] = experiment: Immunomodulatory activity in human PBMC assessed as induction of IP10 at 50 ug/ml after 24 hrs; format: functional, cell-based; in short: as §3
PBMC [23] = experiment: Immunomodulatory activity in human PBMC assessed as induction of TNFalpha after 24 hrs; format: functional, cell-based; in short: as §3
PBMC [24] = experiment: Immunomodulatory activity in human PBMC assessed as induction of IL12 at 50 ug/ml after 24 hrs; format: functional, cell-based; in short: as §3

Question: Which results are given for Nc1ccn([C@@H]2O[C@H](COP(=O)(S)O[C@H]3[C@@H](O)[C@H](n4cnc5c(N)ncnc54)O[C@@H]3COP(=O)(S)O[C@H]3[C@@H](O)[C@H](n4ccc5c(=O)[nH]c(N)nc54)O[C@@H]3COP(=O)(S)O[C@H]3[C@@H](O)[C@H](n4ccc(=O)[nH]c4=O)O[C@@H]3COP(=O)(S)O[C@H]3[C@@H](O)[C@H](n4ccc5c(=O)[nH]c(N)nc54)O[C@@H]3COP(=O)(S)O[C@H]3[C@@H](O)[C@H](n4cnc5c(N)ncnc54)O[C@@H]3COP(=O)(S)O[C@H]3[C@@H](O)[C@H](n4cnc5c(N)ncnc54)O[C@@H]3CO)[C@@H](OP(=O)(S)OC[C@H]3O[C@@H](n4ccc5c(=O)[nH]c(N)nc54)[C@H](O)[C@@H]3OP(=O)(S)OC[C@H]3O[C@@H](n4ccc(N)nc4=O)[C@H](O)[C@@H]3OP(=O)(S)OC[C@H]3O[C@@H](n4ccc(=O)[nH]c4=O)[C@H](O)[C@@H]3OP(=O)(S)OC[C@H]3O[C@@H](n4ccc(=O)[nH]c4=O)[C@H](O)[C@@H]3OP(=O)(S)OCC(O)COP(=O)(S)O[C@H]3[C@@H](O)[C@H](n4ccc(=O)[nH]c4=O)O[C@@H]3COP(=O)(S)O[C@H]3[C@@H](O)[C@H](n4ccc(=O)[nH]c4=O)O[C@@H]3COP(=O)(S)O[C@H]3[C@@H](O)[C@H](n4ccc(N)nc4=O)O[C@@H]3COP(=O)(S)O[C@H]3[C@@H](O)[C@H](n4ccc5c(=O)[nH]c(N)nc54)O[C@@H]3COP(=O)(S)O[C@H]3[C@@H](O)[C@H](n4ccc(N)nc4=O)O[C@@H]3COP(=O)(S)O[C@H]3[C@@H](O)[C@H](n4cnc5c(N)ncnc54)O[C@@H]3COP(=O)(S)O[C@H]3[C@@H](O)[C@H](n4ccc5c(=O)[nH]c(N)nc54)O[C@@H]3COP(=O)(S)O[C@H]3[C@@H](O)[C@H](n4ccc(=O)[nH]c4=O)O[C@@H]3COP(=O)(S)O[C@H]3[C@@H](O)[C@H](n4ccc5c(=O)[nH]c(N)nc54)O[C@@H]3COP(=O)(S)O[C@H]3[C@@H](O)[C@H](n4cnc5c(N)ncnc54)O[C@@H]3COP(=O)(S)O[C@H]3[C@@H](O)[C@H](n4cnc5c(N)ncnc54)O[C@@H]3CO)[C@H]2O)c(=O)n1 (stereo not given in full)?
Answer: fold change (FC) [1]: 22.6; Ratio (Homo sapiens [2]): 32.3; Activity (Homo sapiens [3]): Active; Activity (Homo sapiens [4]): Active; Activity (Homo sapiens [5]): Active; Activity (Homo sapiens [6]): Active; Activity (Mus musculus): Active; Activity (Homo sapiens [7]): Active; Activity (PBMC [8]): Dose-dependent effect; Activity (PBMC [9]): Dose-dependent effect; Activity (Homo sapiens [10]): Active; Activity (PBMC [11]): 105 pg/mL; Activity (PBMC [12]): 209 pg/mL; Activity (Homo sapiens [13]): Active; Activity (PBMC [14]): 57 pg/mL; Activity (PBMC [15]): 6230 pg/mL; Activity (PBMC [16]): Dose-dependent effect; Activity (PBMC [17]): 2540 pg/mL; Activity (Homo sapiens [18]): Active; Activity (PBMC [19]): 1300 pg/mL; Activity (PBMC [20]): Dose-dependent effect; Activity (PBMC [21]): 51500 pg/mL; Activity (PBMC [22]): 629 pg/mL; Activity (PBMC [23]): Dose-dependent effect; Activity (PBMC [24]): 316 pg/mL
